Results reported in ChEMBL document CHEMBL4376827, “Structure-Activity Relationship Studies To Identify Affinity Probes in Bis-aryl Sulfonamides That Prolong Immune Stimuli” (J Med Chem, 2019).

Key:
Homo sapiens [1] = species on record: Homo sapiens; test: Activation of LPS-induced NF-kappaB activity in human THP1-Blue-NF-kappaB cells assessed as increase in SEAP reporter activity at 5 uM incubated for 20 hrs by quanti-blue SEAP assay relative to control
Procedure, shortened: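 THP1-Blue NF-κB cells, 10^5/well, in RPMI with 10% FBS, pen/strep and Normocin. Compound (5 μM single point or graded concentrations, 0.05% DMSO) is added together with LPS; methods give final LPS 10 μg/mL, table footnote gives 10 ng/mL. Supernatant SEAP is read after 20 h by QuantiBlue colorimetry at 630 nm.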

Homo sapiens [2] = species on record: Homo sapiens; test: Activation of IFNalpha signalling in human ISRE-bla-THP1 cells assessed as increase in type-1 IFN-alpha induced ISRE activity at 5 uM preincubated for 16 hrs followed by CCF4-AM substrate addition and measured after 3 hrs by FRET based assay relative to control; type: cell-based
Procedure, shortened: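 ISRE-bla THP-1 cells, 5×10^4/well, in RPMI with 10% dialyzed FBS, 0.1 mM non-essential amino acids, 1 mM pyruvate and pen/strep. Cells are co-treated with IFN-α (final 100 U/mL) and compound: 5 μM single point or graded concentrations, 0.05% DMSO. After 16 h, CCF4-AM is added for 3 h at RT in the dark.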

THP-1 = test: Cytotoxicity against human THP1 cells assessed as reduction in cell viability at 5 uM incubated for 18 hrs by MTT assay relative to control; conditions: thp-1, 18 h

Compound	Activity (Homo sapiens [1]) [%]	Activity (Homo sapiens [2]) [%]	Activity (THP-1) [%]
COc1ccc(S(=O)(=O)Nc2cc(OC)c(Cl)cc2OC)cc1N	158	166	77.3
CCOc1ccc(S(=O)(=O)N(Cc2ccccc2)c2cc(OC)c(Cl)cc2OC)cc1	181	159	71.7
CCOc1ccc(S(=O)(=O)N(CCCNC(=O)CCCC[C@H]2SC[C@H]3NC(=O)N[C@H]32)c2cc(OC)c(Cl)cc2OC)cc1	195	175	69.6
CCOc1ccc(S(=O)(=O)Nc2ccc(Cl)c(OC)c2)cc1	126	99	83.7
CCCCCN(c1cc(OC)c(Cl)cc1OC)S(=O)(=O)c1ccc(OCC)cc1	135	105	72.9
C#CCOc1ccc(S(=O)(=O)Nc2cc(OC)c(Cl)cc2OC)cc1	97	99	80.9
CCOc1ccc(S(=O)(=O)N(c2cc(OC)c(Cl)cc2OC)C(C)C)cc1	76	169	103.2
CCOc1ccc(S(=O)(=O)N(CCCNC(=O)OC(C)(C)C)c2cc(OC)c(Cl)cc2OC)cc1	134	140	75.6
COc1cc(NS(=O)(=O)c2ccc(Oc3ccccc3)cc2)c(OC)cc1Cl	98	95	91.3
CCOC(=O)CN(c1cc(OC)c(Cl)cc1OC)S(=O)(=O)c1ccc(OCC)cc1	202	184	81.4
CCCCCCN(c1cc(OC)c(Cl)cc1OC)S(=O)(=O)c1ccc(OCC)cc1	81	99	95.2
CCCN(c1cc(OC)c(Cl)cc1OC)S(=O)(=O)c1ccc(OCC)cc1	227	199	71.6
C#CCCN(c1cc(OC)c(Cl)cc1OC)S(=O)(=O)c1ccc(OCC)cc1	206	201	70.1
CCOc1ccc(S(=O)(=O)Nc2cc(OC)c(N)cc2OC)cc1	101	102	92.2
COc1cc(NS(=O)(=O)c2ccc(OC)c(Br)c2)c(OC)cc1Cl	87	101	85
CCOc1ccc(S(=O)(=O)Nc2cc(OC)c(N=[N+]=[N-])cc2OC)cc1	215	201	76.6
CCCCCCCN(c1cc(OC)c(Cl)cc1OC)S(=O)(=O)c1ccc(OCC)cc1	108	95	90.4
COc1cc(NS(=O)(=O)c2ccc(C#N)cc2)c(OC)cc1Cl	97	106	102.9
CCOc1ccc(S(=O)(=O)N(CCCNC(=O)c2ccc(-c3c4ccc(=[N+](C)C)cc-4oc4cc(N(C)C)ccc34)c(C(=O)O)c2)c2cc(OC)c(Cl)cc2OC)cc1	111	123	76.9
CCOc1ccc(S(=O)(=O)Nc2cc(OC)c(Br)cc2OC)cc1	176	235	68.8
COc1cc(NS(=O)(=O)c2ccc(C(N)=O)cc2)c(OC)cc1Cl	103	94	91
COc1cc(NS(=O)(=O)c2ccc(OC)c(N=[N+]=[N-])c2)c(OC)cc1Cl	104	104	87.2
CCCCOc1ccc(S(=O)(=O)Nc2cc(OC)c(Cl)cc2OC)cc1	101	106	95.3
CCOc1ccc(S(=O)(=O)N(CCc2ccccc2)c2cc(OC)c(Cl)cc2OC)cc1	131	141	44
CCOc1ccc(S(=O)(=O)N(CCCNC(=O)CCCCCNC(=O)c2ccc3c(c2)C(=O)OC32c3ccc(O)cc3Oc3cc(O)ccc32)c2cc(OC)c(Cl)cc2OC)cc1	–	96	98.1
